Source: ChEMBL document CHEMBL4118098, “Discovery of DS28120313 as a potent orally active hepcidin production inhibitor: Design and optimization of novel 4,6-disubstituted indazole derivatives” (Bioorg Med Chem Lett, 2017)
Values belong to the compound of their own block, whether it stands above or below them.

How the values were obtained:
[1] = biological target: Tyrosine-protein kinase Fes/Fps (Homo sapiens) (UniProt P07332); test: Inhibition of FES (unknown origin) at 0.19 uM relative to control
[2] = biological target: Ribosomal protein S6 kinase alpha-6 (Homo sapiens) (UniProt Q9UK32); test: Inhibition of RSK4 (unknown origin) at 0.19 uM relative to control
[3] = tested on: Tyrosine-protein kinase ABL1 (Homo sapiens), P00519 [E255K]; test: Inhibition of ABL1 E255K mutant (unknown origin) at 0.19 uM relative to control
[4] = biological target: Mitogen-activated protein kinase kinase kinase kinase 2 (Homo sapiens) (UniProt Q12851); test: Inhibition of GCK (unknown origin) at 0.19 uM relative to control
[5] = biological target: Mitogen-activated protein kinase kinase kinase kinase 4 (Homo sapiens) (UniProt O95819); test: Inhibition of HGK (unknown origin) at 0.19 uM relative to control
[6] = biological target: Ephrin type-A receptor 4 (Homo sapiens) (UniProt P54764); test: Inhibition of EPHA4 (unknown origin) at 0.19 uM relative to control
[7] = biological target: T1, Serine/threonine-protein kinase D1 (Homo sapiens) (UniProt Q15139); test: Inhibition of PKD1 (unknown origin) at 0.19 uM relative to control
T1 sequence (whole entry): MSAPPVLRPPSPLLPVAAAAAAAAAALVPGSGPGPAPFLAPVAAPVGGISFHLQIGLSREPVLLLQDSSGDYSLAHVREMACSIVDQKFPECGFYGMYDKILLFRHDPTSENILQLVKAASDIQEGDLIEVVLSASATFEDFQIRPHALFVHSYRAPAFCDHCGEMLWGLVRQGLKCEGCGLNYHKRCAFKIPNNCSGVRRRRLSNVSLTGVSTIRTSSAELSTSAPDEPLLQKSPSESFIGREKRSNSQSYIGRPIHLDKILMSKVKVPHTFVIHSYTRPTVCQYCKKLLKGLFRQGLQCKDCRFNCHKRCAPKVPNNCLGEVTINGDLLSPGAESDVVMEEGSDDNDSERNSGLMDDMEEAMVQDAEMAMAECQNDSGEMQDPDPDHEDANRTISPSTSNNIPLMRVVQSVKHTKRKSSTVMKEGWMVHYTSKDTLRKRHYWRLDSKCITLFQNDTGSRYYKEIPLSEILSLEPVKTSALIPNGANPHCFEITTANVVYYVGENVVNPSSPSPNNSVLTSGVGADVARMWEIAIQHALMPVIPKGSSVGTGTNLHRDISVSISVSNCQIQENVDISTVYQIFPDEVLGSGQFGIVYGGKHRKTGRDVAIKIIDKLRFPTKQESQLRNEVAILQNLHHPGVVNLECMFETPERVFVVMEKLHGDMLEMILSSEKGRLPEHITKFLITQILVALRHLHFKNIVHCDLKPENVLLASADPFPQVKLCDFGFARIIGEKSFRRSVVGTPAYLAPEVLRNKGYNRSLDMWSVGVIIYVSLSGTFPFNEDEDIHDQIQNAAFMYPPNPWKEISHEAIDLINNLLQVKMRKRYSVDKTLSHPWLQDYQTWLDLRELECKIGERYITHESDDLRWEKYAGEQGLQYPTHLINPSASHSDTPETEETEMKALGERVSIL

[8] = tested on: Fibroblast growth factor receptor 1 (Homo sapiens), P11362 [V561M]; test: Inhibition of FGFR1 V561M mutant (unknown origin) at 0.19 uM relative to control
[9] = biological target: Serine/threonine-protein kinase Sgk3 (Homo sapiens) (UniProt Q96BR1); test: Inhibition of SGK3 (unknown origin) at 0.19 uM relative to control
[10] = biological target: Mitogen-activated protein kinase 3 (Homo sapiens) (UniProt P27361); test: Inhibition of Erk1 (unknown origin) at 0.19 uM relative to control
[11] = biological target: Aurora kinase B (Homo sapiens) (UniProt Q96GD4); test: Inhibition of AurB (unknown origin) at 0.19 uM relative to control
[12] = biological target: Ephrin type-A receptor 8 (Homo sapiens) (UniProt P29322); test: Inhibition of EPHA8 (unknown origin) at 0.19 uM relative to control
[13] = biological target: Epidermal growth factor receptor (Homo sapiens) (UniProt P00533); test: Inhibition of EGFR (unknown origin) at 0.19 uM relative to control
[14] = biological target: CDK4/Cyclin D3 (Homo sapiens) (UniProt P11802+P30281); test: Inhibition of CDK4/CyclinD3 (unknown origin) at 0.19 uM relative to control; assay type: protein-complex assay
[15] = biological target: Phosphorylase b kinase gamma catalytic chain, liver/testis isoform (Homo sapiens) (UniProt P15735); test: Inhibition of PhKg2 (unknown origin) at 0.19 uM relative to control
[16] = biological target: Casein kinase I isoform gamma-3 (Homo sapiens) (UniProt Q9Y6M4); test: Inhibition of CK1-gamma3 (unknown origin) at 0.164 uM relative to control
[17] = biological target: MAP kinase-interacting serine/threonine-protein kinase 1 (Homo sapiens) (UniProt Q9BUB5); test: Inhibition of MNK1 (unknown origin) at 0.164 uM relative to control
[18] = Fraction unbound in mouse plasma; assay type: ADME, cell-free
[19] = biological target: Tyrosine-protein kinase Lck (Homo sapiens) (UniProt P06239); test: Inhibition of LCK (unknown origin) at 0.164 uM relative to control
[20] = AUC in C57BL/6J mouse at 30 mg/kg, po by LC-MS/MS analysis; assay type: ADME, organism-based; conditions: in vivo
In short: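 C57BL/6J mice received a single oral dose of 30 mg/kg as a suspension in 0.5% methylcellulose. Plasma Cmax and AUC are reported as the average of two animals.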

[21] = biological target: Dual specificity protein kinase CLK3 (Homo sapiens) (UniProt P49761); test: Inhibition of CLK3 (unknown origin) at 0.164 uM relative to control
[22] = biological target: RAC-gamma serine/threonine-protein kinase (Homo sapiens) (UniProt Q9Y243); test: Inhibition of AKT3 (unknown origin) at 0.164 uM relative to control
[23] = biological target: Casein kinase I isoform alpha (Homo sapiens) (UniProt P48729); test: Inhibition of CSNK1A1 (unknown origin) at 0.164 uM relative to control
[24] = biological target: Tyrosine-protein kinase receptor TYRO3 (Homo sapiens) (UniProt Q06418); test: Inhibition of TYRO3 (unknown origin) at 0.164 uM relative to control
[25] = biological target: Protein kinase C epsilon type (Homo sapiens) (UniProt Q02156); test: Inhibition of PKC-epsilon (unknown origin) at 0.164 uM relative to control
[26] = biological target: NT-3 growth factor receptor (Homo sapiens) (UniProt Q16288); test: Inhibition of TRKC (unknown origin) at 0.164 uM relative to control
[27] = biological target: RAC-beta serine/threonine-protein kinase (Homo sapiens) (UniProt P31751); test: Inhibition of AKT2 (unknown origin) at 0.45 uM relative to control
[28] = biological target: Ribosomal protein S6 kinase alpha-4 (Homo sapiens) (UniProt O75676); test: Inhibition of MSK2 (unknown origin) at 0.45 uM relative to control
Sequence of Ribosomal protein S6 kinase alpha-4 (Homo sapiens) (O75676 whole entry, looked up): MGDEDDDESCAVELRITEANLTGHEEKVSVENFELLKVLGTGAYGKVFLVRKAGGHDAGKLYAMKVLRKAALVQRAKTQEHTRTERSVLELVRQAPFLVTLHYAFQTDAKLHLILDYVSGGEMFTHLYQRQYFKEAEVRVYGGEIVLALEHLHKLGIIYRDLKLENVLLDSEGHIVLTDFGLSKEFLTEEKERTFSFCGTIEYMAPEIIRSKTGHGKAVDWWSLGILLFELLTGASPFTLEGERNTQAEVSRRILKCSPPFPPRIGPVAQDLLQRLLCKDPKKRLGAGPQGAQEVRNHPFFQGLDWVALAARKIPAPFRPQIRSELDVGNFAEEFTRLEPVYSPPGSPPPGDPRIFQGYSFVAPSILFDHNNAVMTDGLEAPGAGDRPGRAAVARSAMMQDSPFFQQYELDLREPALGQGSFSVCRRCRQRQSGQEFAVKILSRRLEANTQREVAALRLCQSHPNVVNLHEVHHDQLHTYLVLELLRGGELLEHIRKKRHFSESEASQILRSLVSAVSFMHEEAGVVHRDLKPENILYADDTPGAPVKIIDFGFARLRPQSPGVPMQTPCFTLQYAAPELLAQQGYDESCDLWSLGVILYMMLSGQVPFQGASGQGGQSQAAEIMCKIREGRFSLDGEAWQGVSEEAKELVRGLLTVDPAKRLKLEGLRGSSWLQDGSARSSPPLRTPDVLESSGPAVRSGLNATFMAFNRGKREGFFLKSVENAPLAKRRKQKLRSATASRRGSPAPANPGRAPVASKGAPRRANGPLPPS

Sequence of Mitogen-activated protein kinase kinase kinase kinase 2 (Homo sapiens) (Q12851 whole entry, looked up): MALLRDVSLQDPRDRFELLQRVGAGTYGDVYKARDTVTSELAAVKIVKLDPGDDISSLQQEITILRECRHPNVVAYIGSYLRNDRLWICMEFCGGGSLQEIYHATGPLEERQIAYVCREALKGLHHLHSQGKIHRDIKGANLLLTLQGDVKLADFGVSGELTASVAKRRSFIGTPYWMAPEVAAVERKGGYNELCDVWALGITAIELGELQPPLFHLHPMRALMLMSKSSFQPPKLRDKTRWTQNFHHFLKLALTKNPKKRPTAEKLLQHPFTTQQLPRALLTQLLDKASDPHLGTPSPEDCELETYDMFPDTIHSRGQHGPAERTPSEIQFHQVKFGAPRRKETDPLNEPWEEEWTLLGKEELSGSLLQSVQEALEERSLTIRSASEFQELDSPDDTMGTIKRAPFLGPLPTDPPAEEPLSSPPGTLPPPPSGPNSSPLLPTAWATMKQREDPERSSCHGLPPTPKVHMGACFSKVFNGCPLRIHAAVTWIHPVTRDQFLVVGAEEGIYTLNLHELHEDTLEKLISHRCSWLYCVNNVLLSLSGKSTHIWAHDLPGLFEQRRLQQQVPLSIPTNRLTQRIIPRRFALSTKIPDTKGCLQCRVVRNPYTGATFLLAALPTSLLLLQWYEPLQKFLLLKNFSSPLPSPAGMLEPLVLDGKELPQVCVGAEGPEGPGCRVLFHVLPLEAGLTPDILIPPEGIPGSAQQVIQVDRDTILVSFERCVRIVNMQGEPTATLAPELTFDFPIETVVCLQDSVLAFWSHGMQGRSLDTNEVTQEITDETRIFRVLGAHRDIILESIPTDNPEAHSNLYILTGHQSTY
Sequence of Phosphorylase b kinase gamma catalytic chain, liver/testis isoform (Homo sapiens) (P15735 whole entry, canonical isoform): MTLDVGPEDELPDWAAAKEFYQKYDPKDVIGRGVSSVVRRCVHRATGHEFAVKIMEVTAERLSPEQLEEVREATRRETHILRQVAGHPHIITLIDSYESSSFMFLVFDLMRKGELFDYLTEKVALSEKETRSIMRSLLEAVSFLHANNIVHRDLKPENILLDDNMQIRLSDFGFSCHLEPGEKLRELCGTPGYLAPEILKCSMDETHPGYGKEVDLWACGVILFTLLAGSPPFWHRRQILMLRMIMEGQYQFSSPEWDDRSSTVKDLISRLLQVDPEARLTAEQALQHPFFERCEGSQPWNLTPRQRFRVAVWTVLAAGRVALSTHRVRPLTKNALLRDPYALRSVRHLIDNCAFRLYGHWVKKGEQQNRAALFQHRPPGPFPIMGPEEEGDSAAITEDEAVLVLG
Sequence of RAC-gamma serine/threonine-protein kinase (Homo sapiens) (Q9Y243 whole entry, canonical isoform): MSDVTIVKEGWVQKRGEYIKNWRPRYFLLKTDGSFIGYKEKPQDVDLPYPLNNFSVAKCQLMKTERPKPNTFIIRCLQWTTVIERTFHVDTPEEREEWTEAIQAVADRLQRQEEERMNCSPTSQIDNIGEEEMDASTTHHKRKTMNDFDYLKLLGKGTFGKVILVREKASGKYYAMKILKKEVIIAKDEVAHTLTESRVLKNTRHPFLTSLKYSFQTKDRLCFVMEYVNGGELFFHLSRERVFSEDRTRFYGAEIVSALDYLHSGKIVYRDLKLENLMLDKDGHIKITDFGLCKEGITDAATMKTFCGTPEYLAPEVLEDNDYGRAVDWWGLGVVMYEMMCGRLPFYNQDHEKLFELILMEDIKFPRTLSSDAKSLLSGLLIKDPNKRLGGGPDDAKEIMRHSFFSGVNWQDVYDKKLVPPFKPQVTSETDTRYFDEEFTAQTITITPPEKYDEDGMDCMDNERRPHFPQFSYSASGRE
Sequence of Tyrosine-protein kinase Lck (Homo sapiens) (P06239 2-509 limits assumed): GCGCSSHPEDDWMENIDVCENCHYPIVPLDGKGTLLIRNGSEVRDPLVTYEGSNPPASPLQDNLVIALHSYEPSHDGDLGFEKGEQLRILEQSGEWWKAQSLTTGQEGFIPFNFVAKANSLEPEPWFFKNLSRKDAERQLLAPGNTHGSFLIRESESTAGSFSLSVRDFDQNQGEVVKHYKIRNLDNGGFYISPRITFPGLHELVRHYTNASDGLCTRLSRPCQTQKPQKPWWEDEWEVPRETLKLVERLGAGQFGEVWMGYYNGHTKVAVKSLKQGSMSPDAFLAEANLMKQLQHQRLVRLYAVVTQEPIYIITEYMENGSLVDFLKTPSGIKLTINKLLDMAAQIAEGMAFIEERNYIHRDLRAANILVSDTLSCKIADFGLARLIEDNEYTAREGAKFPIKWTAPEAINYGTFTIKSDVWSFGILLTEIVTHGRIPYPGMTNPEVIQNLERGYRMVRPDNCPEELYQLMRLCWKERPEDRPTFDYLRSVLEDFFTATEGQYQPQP
Sequence of Ribosomal protein S6 kinase alpha-6 (Homo sapiens) (Q9UK32 whole entry): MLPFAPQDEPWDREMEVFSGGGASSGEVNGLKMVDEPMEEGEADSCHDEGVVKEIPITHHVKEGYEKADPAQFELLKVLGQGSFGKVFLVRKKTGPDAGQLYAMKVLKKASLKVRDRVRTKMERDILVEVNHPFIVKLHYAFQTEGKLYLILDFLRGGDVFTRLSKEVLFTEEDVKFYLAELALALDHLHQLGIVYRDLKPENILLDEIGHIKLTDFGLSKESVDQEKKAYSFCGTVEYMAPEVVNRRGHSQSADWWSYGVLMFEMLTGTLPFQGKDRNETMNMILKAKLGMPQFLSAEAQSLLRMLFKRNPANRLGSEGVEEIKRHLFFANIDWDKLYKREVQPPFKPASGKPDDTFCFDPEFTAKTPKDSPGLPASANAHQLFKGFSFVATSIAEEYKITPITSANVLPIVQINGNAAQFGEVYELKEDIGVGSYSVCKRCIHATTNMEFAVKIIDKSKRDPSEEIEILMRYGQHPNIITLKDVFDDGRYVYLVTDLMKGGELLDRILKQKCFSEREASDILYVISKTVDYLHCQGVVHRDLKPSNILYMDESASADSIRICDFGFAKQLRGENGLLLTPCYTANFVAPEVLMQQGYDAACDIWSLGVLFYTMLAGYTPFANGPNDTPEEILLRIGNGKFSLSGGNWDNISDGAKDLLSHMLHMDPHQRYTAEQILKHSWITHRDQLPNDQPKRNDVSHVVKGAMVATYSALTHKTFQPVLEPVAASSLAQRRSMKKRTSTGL
Sequence of Mitogen-activated protein kinase 3 (Homo sapiens) (P27361 whole entry): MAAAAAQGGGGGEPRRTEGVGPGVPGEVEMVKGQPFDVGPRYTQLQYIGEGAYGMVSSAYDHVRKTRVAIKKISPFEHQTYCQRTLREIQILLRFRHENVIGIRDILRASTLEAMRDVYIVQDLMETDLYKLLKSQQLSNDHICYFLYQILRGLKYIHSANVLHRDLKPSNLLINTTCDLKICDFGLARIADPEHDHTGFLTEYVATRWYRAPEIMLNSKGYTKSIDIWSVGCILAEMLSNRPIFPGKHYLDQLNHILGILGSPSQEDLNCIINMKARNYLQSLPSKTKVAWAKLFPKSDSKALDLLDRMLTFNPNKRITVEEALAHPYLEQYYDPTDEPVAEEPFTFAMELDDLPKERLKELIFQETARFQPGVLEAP
Sequence of Casein kinase I isoform gamma-3 (Homo sapiens) (Q9Y6M4 whole entry, looked up, canonical isoform): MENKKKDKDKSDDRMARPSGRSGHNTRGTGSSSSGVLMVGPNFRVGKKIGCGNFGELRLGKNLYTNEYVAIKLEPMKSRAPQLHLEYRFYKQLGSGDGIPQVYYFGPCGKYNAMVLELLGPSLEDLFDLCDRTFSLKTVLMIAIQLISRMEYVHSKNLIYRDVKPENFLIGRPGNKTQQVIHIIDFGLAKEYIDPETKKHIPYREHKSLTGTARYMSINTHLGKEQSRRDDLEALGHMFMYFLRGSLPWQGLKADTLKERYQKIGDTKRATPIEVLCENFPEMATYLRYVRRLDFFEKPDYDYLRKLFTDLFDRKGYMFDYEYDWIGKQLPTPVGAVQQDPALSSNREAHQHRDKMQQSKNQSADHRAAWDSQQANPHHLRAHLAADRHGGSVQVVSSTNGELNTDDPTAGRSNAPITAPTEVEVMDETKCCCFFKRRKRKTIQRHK
Sequence of MAP kinase-interacting serine/threonine-protein kinase 1 (Homo sapiens) (Q9BUB5 whole entry, looked up): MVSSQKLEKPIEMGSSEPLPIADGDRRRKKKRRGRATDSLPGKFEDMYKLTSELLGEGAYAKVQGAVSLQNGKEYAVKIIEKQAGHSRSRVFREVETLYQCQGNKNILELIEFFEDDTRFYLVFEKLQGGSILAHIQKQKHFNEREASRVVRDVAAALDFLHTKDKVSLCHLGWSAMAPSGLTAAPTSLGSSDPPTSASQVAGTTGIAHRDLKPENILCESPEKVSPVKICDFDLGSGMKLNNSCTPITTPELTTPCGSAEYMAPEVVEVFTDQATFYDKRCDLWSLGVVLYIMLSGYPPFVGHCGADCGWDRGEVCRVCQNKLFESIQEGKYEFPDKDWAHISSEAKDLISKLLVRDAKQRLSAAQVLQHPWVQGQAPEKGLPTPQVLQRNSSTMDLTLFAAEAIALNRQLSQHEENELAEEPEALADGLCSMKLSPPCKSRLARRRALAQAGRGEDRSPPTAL

- inhibition [1]: -5%
- inhibition [2]: -2%
- inhibition [3]: 64.7%
- inhibition [4]: 16.7%
- inhibition [5]: 72%
- inhibition [6]: 2%
- inhibition [7]: 7%
- inhibition [8]: 6%
- inhibition [9]: 4%
- inhibition [10]: 3.7%
- inhibition [11]: -2.3%
- inhibition [12]: 9.3%
- inhibition [13]: -6.7%
- inhibition [14]: -8%
- inhibition [15]: -4%
Compound: Cc1[nH]nc(C2CC2)c1-c1ccc2c(-c3ccc(N4CCN(C)CC4)nc3)n[nH]c2c1

- inhibition [16]: 5.3%
- inhibition [17]: 3.3%
- fraction unbound [18]: 0.24
- inhibition [19]: 17.3%
- AUC [20]: 14700 ng·h/mL
- inhibition [21]: 3.7%
- inhibition [22]: -2%
- inhibition [23]: 5%
- inhibition [24]: 7.7%
- inhibition [25]: -4%
- inhibition [26]: 7.3%
Compound: COC(=O)Nc1cc(-c2c(C3CC3)n[nH]c2C)cc2[nH]ncc12

- inhibition [27]: -2%
- inhibition [28]: -3.3%
Compound: Cc1n[nH]c(C)c1-c1ccc2c(NC(=O)c3ccc(N4CCN(C)CC4)cc3)n[nH]c2c1
